Results reported in PMC4332549 (ChemMedChem, 2012).
Blank lines part the entries; values can stand above or below the molecule they belong to. Square brackets hold non-standard residues; d marks the D form. Peptide text beside a SMILES is read from it. * marks the point of attachment. Palmitoyl = CCCCCCCCCCCCCCCC(=O)*; Ahp = NCCCCCCC(=O)O; Ahx = NCCCCCC(=O)O; Sar = CNCC(=O)O

Columns and labels:
Rat serum stability = format: in vitro ADME
How it was run: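 Male Sprague-Dawley rat trunk-blood serum, kept at −80 °C and used within 3 months. 10 μg peptide in 1 mL pre-warmed 25% serum in 0.1 M Tris-HCl pH 7.5 at 37 °C. Sampled at 0, 30 min, 1, 2, 4 and 8 h, quenched with TCA/isopropanol at −20 °C for 20 min, then centrifuged. Intact peptide measured by reverse-phase HPLC; t1/2 fitted from ≥3 independent time-courses.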

[1] = target: T1, hGAL1 (human galanin receptor GalR1) (Homo sapiens, UniProt P47211); assay: Competitive binding assay, Eu-labeled galanin, time-resolved fluorescence
T1 sequence (P47211 1-349): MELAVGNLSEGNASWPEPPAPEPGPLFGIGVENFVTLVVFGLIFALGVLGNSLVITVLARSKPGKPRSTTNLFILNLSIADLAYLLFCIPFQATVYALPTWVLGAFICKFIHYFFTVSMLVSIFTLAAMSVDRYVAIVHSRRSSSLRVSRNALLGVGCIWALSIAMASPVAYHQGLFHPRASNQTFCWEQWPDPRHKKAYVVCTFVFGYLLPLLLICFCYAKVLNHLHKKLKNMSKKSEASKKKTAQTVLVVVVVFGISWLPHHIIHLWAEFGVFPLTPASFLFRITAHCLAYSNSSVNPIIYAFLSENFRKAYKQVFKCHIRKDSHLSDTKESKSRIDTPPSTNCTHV

[2] = octanol-water log D, shake-flask / HPLC; cited from earlier work
[3] = target: T2, hGAL2 (human galanin receptor GalR2) (Homo sapiens, UniProt O43603); assay: Competitive binding assay, Eu-labeled galanin, time-resolved fluorescence
T2 sequence (O43603 1-387): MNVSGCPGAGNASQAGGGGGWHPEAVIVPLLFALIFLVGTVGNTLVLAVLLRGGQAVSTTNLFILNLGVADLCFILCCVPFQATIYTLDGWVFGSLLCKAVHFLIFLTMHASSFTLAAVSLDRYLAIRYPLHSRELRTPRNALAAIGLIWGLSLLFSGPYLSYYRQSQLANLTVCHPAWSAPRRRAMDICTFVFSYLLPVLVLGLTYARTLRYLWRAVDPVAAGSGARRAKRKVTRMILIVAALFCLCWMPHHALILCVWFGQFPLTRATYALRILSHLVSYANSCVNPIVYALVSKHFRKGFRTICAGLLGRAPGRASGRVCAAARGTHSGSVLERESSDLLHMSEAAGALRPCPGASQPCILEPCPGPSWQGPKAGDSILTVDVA

half-life at 10 µg/mL (Rat serum stability; male, Sprague-Dawley, rat, 25% rat serum, pH 7.5): > 10 h
SMILES: CCCCCCCCCCCCCCCC(=O)NCCCC[C@H](NC(=O)[C@@H](CCCCN)NC(=O)[C@@H](CCCCN)NC(=O)CCCCCCNC(=O)[C@H](Cc1ccc(O)cc1)NC(=O)CNC(=O)[C@H](C)NC(=O)[C@H](CO)NC(=O)[C@H](CC(N)=O)NC(=O)[C@H](CC(C)C)NC(=O)[C@@H](NC(=O)[C@H](Cc1c[nH]c2ccccc12)NC(=O)CNC)[C@@H](C)O)C(=O)N[C@H](CCCCN)C(N)=O [D-Gal(7-Ahp)-B2] (H-[Sar]WTLNSAGY[Ahp][dK][dK]K(Palmitoyl)[dK]-NH2)

Ki [1]: ≥ 30 µM
SMILES: CCCCCCCCCCCCCCCC(=O)NCCCC[C@H](NC(=O)[C@@H](CCCCN)NC(=O)[C@@H](CCCCN)NC(=O)[C@H](Cc1ccc(O)cc1)NC(=O)CNC(=O)[C@H](C)NC(=O)[C@H](CO)NC(=O)[C@H](CC(N)=O)NC(=O)[C@H](CC(C)C)NC(=O)[C@@H](NC(=O)[C@H](Cc1c[nH]c2ccccc12)NC(=O)CNC)[C@@H](C)O)C(=O)N[C@H](CCCCN)C(N)=O [D-[des-LLGP]Gal-B2] (H-[Sar]WTLNSAGY[dK][dK]K(Palmitoyl)[dK]-NH2)

SMILES: CCCCCCCCCCCCCCCC(=O)NCCCC[C@H](NC(=O)[C@H](CCCCN)NC(=O)[C@H](CCCCN)NC(=O)[C@@H]1CCCN1C(=O)CNC(=O)[C@H](CC(C)C)NC(=O)[C@H](CC(C)C)NC(=O)[C@H](Cc1ccc(O)cc1)NC(=O)CNC(=O)[C@H](C)NC(=O)[C@H](CO)NC(=O)[C@H](CC(N)=O)NC(=O)[C@H](CC(C)C)NC(=O)[C@@H](NC(=O)[C@H](Cc1c[nH]c2ccccc12)NC(=O)CNC)[C@@H](C)O)C(=O)N[C@@H](CCCCN)C(N)=O [Gal-B2]
increase of t1/2 compared to Gal(1-16) (Rat serum stability; rat serum): 80 fold
log D [2]: 1.24

Ki [1]: 1.17 ± 0.3 µM
SMILES: CCCCCCCCCCCCCCCC(=O)NCCCC[C@H](NC(=O)[C@H](CCCCN)NC(=O)[C@H](CCCCN)NC(=O)CCCCCNC(=O)[C@H](Cc1ccc(O)cc1)NC(=O)CNC(=O)[C@H](C)NC(=O)[C@H](CO)NC(=O)[C@H](CC(N)=O)NC(=O)[C@H](CC(C)C)NC(=O)[C@@H](NC(=O)[C@H](Cc1c[nH]c2ccccc12)NC(=O)CNC)[C@@H](C)O)C(=O)N[C@@H](CCCCN)C(N)=O [L-Gal(6-Ahx)-B2] (H-[Sar]WTLNSAGY[Ahx]KKK(Palmitoyl)K-NH2)

Ki [3]: 27.4 µM
Ki [1]: ≥ 30 µM
SMILES: CCCCCCCCCCCCCCCC(=O)NCCCC[C@H](NC(=O)[C@H](CCCCN)NC(=O)[C@H](CCCCN)NC(=O)[C@H](Cc1ccc(O)cc1)NC(=O)CNC(=O)[C@H](C)NC(=O)[C@H](CO)NC(=O)[C@H](CC(N)=O)NC(=O)[C@H](CC(C)C)NC(=O)[C@@H](NC(=O)[C@H](Cc1c[nH]c2ccccc12)NC(=O)CNC)[C@@H](C)O)C(=O)N[C@@H](CCCCN)C(N)=O [[des-LLGP]Gal-B2] (H-[Sar]WTLNSAGYKKK(Palmitoyl)K-NH2)
